Experimental data taken from ChEMBL document CHEMBL3526048, “In vitro metabolism of rivoglitazone, a novel peroxisome proliferator-activated receptor γ agonist, in rat, monkey, and human liver microsomes and freshly isolated hepatocytes” (Drug Metab Dispos, 2011).

Key:
[1] = Drug metabolism in monkey hepatocytes assessed as formation of (2S,3S,4S,5R,6R)-3,4,5-trihydroxy-6-(5-(4-((6-methoxy-1-methyl-1H-benzo[d]imidazol-2-yl)methoxy)benzyl)-2,4-dioxothiazolidin-3-yl)tetrahydro-2H-pyran-2-carboxylic acid at 30 uM after 3 hrs by radio-HPLC/LC-MS/MS analysis; conditions: cynomolgus monkey
[2] = Drug metabolism in cynomolgus monkey liver microsomes assessed as formation of 2-mercapto-3-(4-((6-methoxy-1-methyl-1H-benzo[d]imidazol-2-yl)methoxy)phenyl)propanoic acid at 20 uM after 2 to 4 hrs by radio-HPLC/LC-MS/MS analysis in presence of UDPGA, UDPGA/SAM and NADPH-generating system; format: ADME, Macaca fascicularis
Cytochrome P450 2C9 = Cytochrome P450 2C9 (Homo sapiens, UniProt P11712); test: Activity of human CYP2C9 expressed in microsomes isolated from baculovirus infected insect cell assessed as enzyme-mediated 2-((4-((2,4-dioxothiazolidin-5-yl)methyl)phenoxy)methyl)-1-methyl-1H-benzo[d]imidazol-6-yl hydrogen sulfate formation at 20 uM after 2 hrs by radio-HPLC/LC-MS/MS analysis; format: ADME
Method in brief: (§1)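 Baculovirus-insect-cell microsomes expressing the human CYP (1 mg/ml protein) were incubated with [14C]rivoglitazone (20 μM) in 50 mM potassium phosphate (pH 7.4) or 100 mM Tris-HCl (pH 7.5) with an NADPH-generating system (2 mM NADP+, 20 mM glucose 6-phosphate, 2 units/ml G6PDH, 10 mM MgCl2) for 2 h at 37°C. Insect-cell control supersomes served as the control. Reactions were stopped with acetonitrile, and the concentrated supernatants were analysed by radio-HPLC, LC-MS and LC-MS/MS.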

Cytochrome P450 1A2 = target: T1, Cytochrome P450 1A2 (Homo sapiens, UniProt P05177); test: Activity of human CYP1A2 expressed in microsomes isolated from baculovirus infected insect cell assessed as enzyme-mediated 2-hydroxy-3-(4-((6-methoxy-1-methyl-1H-benzo[d]imidazol-2-yl)methoxy)phenyl)propanamide formation at 20 uM after 2 hrs by radio-HPLC/LC-MS/MS analysis in presence of NADPH-generating system and NADPH-generating system/SAM; format: ADME
T1 sequence (P05177 whole entry): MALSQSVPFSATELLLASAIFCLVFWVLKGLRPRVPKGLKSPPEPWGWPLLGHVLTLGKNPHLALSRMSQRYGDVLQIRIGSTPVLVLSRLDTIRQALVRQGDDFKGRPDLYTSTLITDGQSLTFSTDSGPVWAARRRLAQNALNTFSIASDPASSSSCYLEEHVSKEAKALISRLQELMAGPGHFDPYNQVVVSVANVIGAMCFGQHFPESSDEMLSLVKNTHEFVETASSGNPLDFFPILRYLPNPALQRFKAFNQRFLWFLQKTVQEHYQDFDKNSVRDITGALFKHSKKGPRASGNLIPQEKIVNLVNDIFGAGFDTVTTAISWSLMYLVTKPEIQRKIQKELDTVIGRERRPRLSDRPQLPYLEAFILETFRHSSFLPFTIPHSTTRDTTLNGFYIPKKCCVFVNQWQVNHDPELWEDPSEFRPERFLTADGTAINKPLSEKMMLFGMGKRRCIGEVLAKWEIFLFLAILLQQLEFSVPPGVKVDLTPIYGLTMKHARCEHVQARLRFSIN
Method in brief: (§2)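 Baculovirus/insect-cell microsomes expressing single human CYPs, 1 mg/ml protein, with 50 mM potassium phosphate (pH 7.4) or 100 mM Tris-HCl (pH 7.5). NADPH-generating system: 2 mM NADP⁺, 20 mM glucose 6-phosphate, 2 units/ml G6PDH, 10 mM MgCl₂. [¹⁴C]rivoglitazone at 20 μM, 2 h at 37°C with shaking. Control used insect-cell control supersomes. Stopped with acetonitrile; supernatant concentrated under nitrogen; metabolites analysed by radio-HPLC, LC-MS and LC-MS/MS.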

[3] = Drug metabolism in monkey hepatocytes assessed as formation of 2-mercapto-3-(4-((6-methoxy-1-methyl-1H-benzo[d]imidazol-2-yl)methoxy)phenyl)propanoic acid at 30 uM after 3 hrs by radio-HPLC/LC-MS/MS analysis in presence of UDPGA, UDPGA/SAM and NADPH-generating system; conditions: cynomolgus monkey
Cytochrome P450 2C8 = target: T2, Cytochrome P450 2C8 (Homo sapiens, UniProt P10632); test: Activity of human CYP2C8 expressed in microsomes isolated from baculovirus infected insect cell assessed as enzyme-mediated 5-(4-((6-hydroxy-1-methyl-1H-benzo[d]imidazol-2-yl)methoxy)benzyl)thiazolidine-2,4-dione formation at 20 uM after 2 hrs by radio-HPLC/LC-MS/MS analysis in presence of NADPH-generating system and NADPH-generating system/SAM; format: ADME
T2 sequence (P10632 whole entry): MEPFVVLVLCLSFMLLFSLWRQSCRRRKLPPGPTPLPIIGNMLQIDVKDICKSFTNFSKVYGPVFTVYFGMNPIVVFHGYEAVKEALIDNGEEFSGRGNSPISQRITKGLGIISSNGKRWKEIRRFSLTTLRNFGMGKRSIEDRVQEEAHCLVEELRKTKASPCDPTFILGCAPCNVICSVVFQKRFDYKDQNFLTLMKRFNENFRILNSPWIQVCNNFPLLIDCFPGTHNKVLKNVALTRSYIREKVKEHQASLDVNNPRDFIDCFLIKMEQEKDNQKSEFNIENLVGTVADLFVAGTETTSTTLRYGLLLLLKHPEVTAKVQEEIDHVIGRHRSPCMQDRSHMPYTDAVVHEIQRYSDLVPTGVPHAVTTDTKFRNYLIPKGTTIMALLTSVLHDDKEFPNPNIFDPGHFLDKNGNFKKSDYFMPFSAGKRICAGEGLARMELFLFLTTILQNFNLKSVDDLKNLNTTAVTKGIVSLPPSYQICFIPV
Method in brief: as §2

Liver microsome [4] = test: Drug metabolism in human liver microsomes assessed as formation of 3-(4-((6-methoxy-1-methyl-1H-benzo[d]imidazol-2-yl)methoxy)phenyl)-2-(methylsulfinyl)propanamide at 20 uM after 2 hrs by radio-HPLC/LC-MS/MS analysis in presence of NADPH-generating system/SAM; format: ADME
Cytochrome P450 2D6 = Cytochrome P450 2D6 (Homo sapiens, UniProt P10635); test: Activity of human CYP2D6 expressed in microsomes isolated from baculovirus infected insect cell assessed as enzyme-mediated 2-mercapto-3-(4-((6-methoxy-1-methyl-1H-benzo[d]imidazol-2-yl)methoxy)phenyl)propanamide formation at 20 uM after 2 hrs by radio-HPLC/LC-MS/MS analysis in presence of NADPH-generating system and NADPH-generating system/SAM; format: ADME
Liver microsome [5] = test: Drug metabolism in Sprague-Dawley rat liver microsomes assessed as formation of 5-(4-((6-methoxy-1H-benzo[d]imidazol-2-yl)methoxy)benzyl)thiazolidine-2,4-dione at 20 uM after 2 hrs by radio-HPLC/LC-MS/MS analysis in presence of NADPH-generating system and NADPH-generating system/SAM; format: ADME
Liver microsome [6] = test: Drug metabolism in human liver microsomes assessed as formation of 5-hydroxy-5-(4-((6-methoxy-1-methyl-1H-benzo[d]imidazol-2-yl)methoxy)benzyl)thiazolidine-2,4-dione at 20 uM after 2 hrs by radio-HPLC/LC-MS/MS analysis in presence of NADPH-generating system and NADPH-generating system/SAM; format: ADME
Cytochrome P450 3A4 = Cytochrome P450 3A4 (Homo sapiens, UniProt P08684); test: Activity of human CYP3A4 expressed in microsomes isolated from baculovirus infected insect cell assessed as enzyme-mediated 2-((4-((2,4-dioxothiazolidin-5-yl)methyl)phenoxy)methyl)-1-methyl-1H-benzo[d]imidazol-6-yl hydrogen sulfate formation at 20 uM after 2 hrs by radio-HPLC/LC-MS/MS analysis; format: ADME
Method in brief: as §1

Cytochrome P450 3A4, sequence (P08684 whole entry): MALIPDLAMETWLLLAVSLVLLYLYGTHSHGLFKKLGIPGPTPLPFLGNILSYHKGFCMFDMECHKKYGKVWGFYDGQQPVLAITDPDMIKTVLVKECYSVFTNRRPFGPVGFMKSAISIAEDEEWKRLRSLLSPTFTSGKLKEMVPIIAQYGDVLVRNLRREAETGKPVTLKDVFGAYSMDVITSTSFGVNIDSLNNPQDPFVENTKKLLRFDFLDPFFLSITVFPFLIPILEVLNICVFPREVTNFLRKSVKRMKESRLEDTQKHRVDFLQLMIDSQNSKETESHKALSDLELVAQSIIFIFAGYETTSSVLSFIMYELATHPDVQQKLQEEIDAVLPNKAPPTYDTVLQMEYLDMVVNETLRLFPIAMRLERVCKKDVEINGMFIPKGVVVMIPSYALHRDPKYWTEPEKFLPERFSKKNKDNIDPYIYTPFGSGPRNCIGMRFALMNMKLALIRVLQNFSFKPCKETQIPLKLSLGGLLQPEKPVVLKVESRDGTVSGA
Cytochrome P450 2D6, sequence (P10635 whole entry): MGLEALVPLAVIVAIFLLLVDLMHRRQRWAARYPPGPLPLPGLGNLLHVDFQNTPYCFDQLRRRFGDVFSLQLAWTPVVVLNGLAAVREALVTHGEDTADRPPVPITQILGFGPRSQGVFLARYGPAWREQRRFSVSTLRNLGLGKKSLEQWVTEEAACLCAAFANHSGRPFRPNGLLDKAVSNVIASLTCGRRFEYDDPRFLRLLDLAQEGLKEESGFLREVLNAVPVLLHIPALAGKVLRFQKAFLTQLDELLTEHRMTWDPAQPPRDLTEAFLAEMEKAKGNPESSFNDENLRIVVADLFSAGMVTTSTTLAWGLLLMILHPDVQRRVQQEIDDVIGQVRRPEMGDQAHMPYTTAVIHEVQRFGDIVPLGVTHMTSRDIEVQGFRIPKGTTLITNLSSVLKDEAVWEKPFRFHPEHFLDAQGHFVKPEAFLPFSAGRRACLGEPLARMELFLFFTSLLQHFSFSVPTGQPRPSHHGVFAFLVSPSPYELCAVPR
Cytochrome P450 2C9, sequence (P11712 whole entry): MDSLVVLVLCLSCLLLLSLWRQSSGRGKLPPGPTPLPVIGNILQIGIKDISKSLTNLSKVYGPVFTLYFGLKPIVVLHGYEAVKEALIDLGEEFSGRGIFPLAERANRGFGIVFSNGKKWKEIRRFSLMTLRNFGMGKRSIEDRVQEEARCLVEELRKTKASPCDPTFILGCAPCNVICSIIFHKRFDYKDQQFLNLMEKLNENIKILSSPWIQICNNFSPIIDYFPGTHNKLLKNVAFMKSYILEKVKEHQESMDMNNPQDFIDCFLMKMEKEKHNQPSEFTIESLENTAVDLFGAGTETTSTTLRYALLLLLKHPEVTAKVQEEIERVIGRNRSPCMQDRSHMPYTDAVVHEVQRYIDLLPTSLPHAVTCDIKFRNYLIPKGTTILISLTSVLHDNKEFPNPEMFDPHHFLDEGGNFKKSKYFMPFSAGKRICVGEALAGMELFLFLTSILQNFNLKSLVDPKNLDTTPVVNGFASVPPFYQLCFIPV

Drug metabolism [1]: metabolite_detected
Drug metabolism [2]: metabolite_detected
Drug metabolism (Cytochrome P450 2C9): metabolite_not_detected
Drug metabolism (Cytochrome P450 1A2): metabolite_detected
Drug metabolism [3]: metabolite_not_detected
Drug metabolism (Cytochrome P450 2C8): metabolite_detected
Drug metabolism (Liver microsome [4]): metabolite_detected
Drug metabolism (Cytochrome P450 2D6): metabolite_detected
Drug metabolism (Liver microsome [5]): metabolite_detected
Drug metabolism (Liver microsome [6]): metabolite_detected
Drug metabolism (Cytochrome P450 3A4): metabolite_not_detected
SMILES: COc1ccc2nc(COc3ccc(C[14CH]4SC(=O)NC4=O)cc3)n(C)c2c1.Cl (racemic)
